Data published in ChEMBL document CHEMBL4308855, “Synthesis, in vitro and in vivo evaluation of 2-aryl-4H-chromene and 3-aryl-1H-benzo[f]chromene derivatives as novel α-glucosidase inhibitors” (Bioorg Med Chem Lett, 2019).
Calls of active or inactive are those of the source. No cut-off for these calls is given here.

Legend:
[1] = system: Saccharomyces cerevisiae; assay: Inhibition of Saccharomyces cerevisiae alpha-glucosidase at 1 mM using […] preincubated for 5 mins followed by substrate addition and measured after 15 mins relative to control; details: in the assay text read “p-nitrophenyl alpha-D-glucopyranoside” for “p-nitrophenyl beta-D-glucopyranoside”
Procedure, shortened: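 Single-concentration screen at 1 mM against S. cerevisiae α-glucosidase. p-Nitrophenyl-α-D-glucopyranoside substrate was fixed at 1 mM, well above the Km determined in fixed-time runs, to saturate the enzyme. Inhibition is relative to the negative control, with significance by Student t-test (p < 0.05).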

[2] = Inhibition of Saccharomyces cerevisiae alpha-glucosidase using […] preincubated for 5 mins followed by substrate addition and measured after 15 mins; details: in the assay text read “p-nitrophenyl alpha-D-glucopyranoside” for “p-nitrophenyl beta-D-glucopyranoside”
Procedure, shortened: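 S. cerevisiae α-glucosidase with p-nitrophenyl-α-D-glucopyranoside substrate fixed at 1 mM (above Km, saturating). Inhibitor was tested across a 10^-3–10^-9 M range. IC50 was obtained by nonlinear regression of the concentration–inhibition data.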

[3] = system: Rattus norvegicus; assay: In vivo inhibition of intestinal maltase-glucoamylase in Wistar rat assessed as reduction in postprandial hyperglycemia at 2.2 mg/kg, po pretreated for 30 mins followed by maltose challenge and measured after 30 to 120 mins by OMTT; assay type: functional, organism-based
Procedure, shortened: (§1)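 Male Wistar rats received the test agent per os at the dose in the line, then a 2 g/kg maltose load. Blood glucose was followed after the maltose challenge. n = 5 per group, reported as m ± SEM. Comparisons were by 1-way ANOVA against vehicle and the reference group.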

[4] = system: Saccharomyces cerevisiae; assay: Potency index, ratio of acarbose IC50 to test compound IC50 for Saccharomyces cerevisiae alpha-glucosidase
[5] = system: Rattus norvegicus; assay: In vivo inhibition of intestinal maltase-glucoamylase in Wistar rat assessed as reduction in postprandial hyperglycemia at 5 mg/kg, po pretreated for 30 mins followed by maltose challenge and measured after 30 to 120 mins by OMTT; assay type: functional, organism-based; procedure, shortened: as §1
[6] = target: Alpha glucosidase (Homo sapiens, UniProt O43451+P10253+P14410+Q2M2H8); assay: Inhibition of alpha-glucosidase (unknown origin) using p-nitrophenyl beta-D-glucopyranoside as substrate measured after 20 mins; assay type: protein assay

Structure (SMILES) | inhibition [1] [%] | IC50 [2] [µM] | further results
CCc1ccc(C2=CCc3c(ccc4ccccc34)O2)cc1 | 91.7 | 649 | 
Clc1ccc(C2C=C(c3ccccc3)Oc3ccc4ccccc4c32)cc1 (configuration not stated) | 18.3 |  | 
C1=C(c2ccccc2)Oc2ccc3ccccc3c2C1 | 10.8 |  | 
COc1ccc(C2C=C(c3ccccc3)Oc3ccc4ccccc4c32)cc1OC (configuration not stated) | 43.7 | > 1000 | 
C1=C(c2ccccc2)Oc2ccccc2C1c1ccccc1 (configuration not stated) | 60.8 | 62.3 | inhibition [3]: Active; Ratio IC50 [4]: 9
C[C@H]1O[C@H](O[C@H]2[C@H](O)[C@@H](O)[C@@H](O[C@H]3[C@H](O)[C@@H](O)C(O)O[C@@H]3CO)O[C@@H]2CO)[C@H](O)[C@@H](O)[C@@H]1N[C@H]1C=C(CO)[C@@H](O)[C@H](O)[C@H]1O (some centres not stated) [ACARBOSE] | 55.8 | 544 | inhibition [5]: Active
Clc1ccc(C2=CC(c3ccc(Cl)cc3)c3c(ccc4ccccc34)O2)cc1 (configuration not stated) | 14.9 |  | 
COc1ccc(C2CCc3c(ccc4ccccc34)O2)cc1 (configuration not stated) | 19.7 |  | 
Cc1ccc(C2=CC(c3ccc(Cl)cc3)c3c(ccc4ccccc34)O2)cc1 (configuration not stated) | 47.6 | 898 | 
Oc1cc(O)c2c(c1)O[C@@H](c1ccc(O)c(O)c1)[C@H](O)C2 [(-)-CATECHIN] |  |  | IC50 [6]: 53.8 µM
Clc1ccc(C2=CC(c3ccccc3)c3ccccc3O2)cc1 (configuration not stated) | 69 | 950 | 
COc1ccc(C2C=C(c3ccc(O)cc3)Oc3ccc4ccccc4c32)cc1 (configuration not stated) | 36.1 |  | 
C1=C(c2ccccc2)Oc2ccc3ccccc3c2C1c1ccccc1 (configuration not stated) | 39.6 |  | 
